The values that follow come from ChEMBL document CHEMBL1154888, “Discorhabdins from the Korean marine sponge Sceptrella sp” (J Nat Prod, 2010).

One test relates to Bacillus subtilis. Briefly: Antibacterial activity against Bacillus subtilis ATCC 6633. Format: functional.
The test system of another test is Staphylococcus aureus. Briefly: Antibacterial activity against Staphylococcus aureus […]. Format: functional.
The next test deals with Micrococcus luteus. As to the kind of experiment: Antibacterial activity against Micrococcus luteus IFO 12708. Format: functional.
The test system of the next test is Escherichia coli. Briefly: Antibacterial activity against Escherichia coli ATCC 25922. In kind it is functional.
Another test concerns Proteus vulgaris. Briefly: Antibacterial activity against Proteus vulgaris ATCC 3851. In kind it is functional.
For the next test, the system named is Salmonella enterica. Briefly: Antibacterial activity against Salmonella Typhimurium ATCC 14028. Format: functional, Salmonella enterica subsp. enterica serovar Typhimurium.
For a further test, the system named is K562. Briefly: Cytotoxicity against human K562 cells assessed as viable cells after 72 hrs by MTS/PMS assay. Format: functional, cell-based. As to conditions: K562, 72 h.
For a further test, the target named is T1, Sortase A (Staphylococcus aureus, UniProt Q9S446).
T1 sequence (Q9S446 whole entry): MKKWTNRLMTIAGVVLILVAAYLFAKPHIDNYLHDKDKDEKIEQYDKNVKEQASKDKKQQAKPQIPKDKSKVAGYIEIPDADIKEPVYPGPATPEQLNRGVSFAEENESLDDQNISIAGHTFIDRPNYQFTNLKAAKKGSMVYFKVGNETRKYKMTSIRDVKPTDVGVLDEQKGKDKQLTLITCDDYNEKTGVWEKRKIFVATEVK
Briefly: Inhibition of Staphylococcus aureus sortase A after 1 hr in the presence of fluorescent peptide Dabcul-QALPETGEE-Edans by fluorimetry. The method in brief:
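p-Hydroxymercuribenzoic acid (p-HMB) run alongside as the positive control.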

Test [1] addresses T2, Sortase A (Staphylococcus aureus) (UniProt Q9S446).
T2 sequence (whole entry): T1 sequence (Q9S446 whole entry)
As to the kind of experiment: Selectivity ratio, inhibition of recombinant sortase A from Staphylococcus aureus of drug over the para-(hydroxymercury)benzoic acid sodium salt.

In brackets after ≈: the same amount, converted by molar mass.

For the compound `O=C1C2=C3C4=[N+](CCc5c[nH]c1c54)C1C[C@@]34C[C@@H](N2)SC4=CC1=O`, the MIC was 25 µg/mL in the test with Bacillus subtilis; 100 µg/mL in the test with Staphylococcus aureus; 6.25 µg/mL in the test on Micrococcus luteus; greater than 100 µg/mL against Escherichia coli; greater than 100 µg/mL against Proteus vulgaris; greater than 100 µg/mL against Salmonella enterica. In the test on K562, the half-maximal inhibitory concentration (IC50) turned out to be 6.1 µM.
On to `O=C1C=C[C@]2(C=C1Br)CCNC1=C2C2=NCCc3c[nH]c(c32)C1=O`, for which the MIC in the test with Bacillus subtilis is 50 µg/mL (≈ 130 µM); in the test with Staphylococcus aureus, 100 µg/mL (≈ 260 µM); against Micrococcus luteus, 50 µg/mL (≈ 130 µM); against Escherichia coli, greater than 100 µg/mL; in the test with Proteus vulgaris, 25 µg/mL (≈ 65.1 µM); in the test with Salmonella enterica, 50 µg/mL (≈ 130 µM). In addition, the IC50 in the test on K562 is 1.3 µM; on Sortase A, 186 µM.
Regarding `O=C1C2=C3C4=[N+](CCc5c[nH]c1c54)C1[C@H](O)CC(=O)[C@@]3(C[C@@H](O)N2)[C@H]1O`, the minimal inhibitory concentration (MIC) in the test on Bacillus subtilis is greater than 100 µg/mL; with Staphylococcus aureus it was greater than 100 µg/mL; in the test on Micrococcus luteus, 50 µg/mL; against Escherichia coli, greater than 100 µg/mL; with Proteus vulgaris, greater than 100 µg/mL; in the test with Salmonella enterica, greater than 100 µg/mL. Also, the IC50 in the test on K562 stood at 2.2 µM; on Sortase A it was 6.5 µM. For the same compound, the Selectivity ratio in [1] was found to be 10.
Turning to `O=C1C2=C3C4=[N+](CCc5c[nH]c1c54)C1[C@H](O)C=C4S[C@@H](C[C@@]43[C@H]1O)N2`, the MIC is 100 µg/mL with Bacillus subtilis; greater than 100 µg/mL in the test on Staphylococcus aureus; 25 µg/mL in the test with Micrococcus luteus; greater than 100 µg/mL in the test on Escherichia coli; 50 µg/mL in the test on Proteus vulgaris; greater than 100 µg/mL in the test with Salmonella enterica. The IC50 in the test on K562 was 2.5 µM; at Sortase A it was 192 µM.
With `O=C1C2=C3C4=[N+](CCc5c[nH]c1c54)C1C[C@@]34C[C@@H](N2)SC4=C[C@H]1O`, the MIC in the test on Bacillus subtilis was 25 µg/mL; in the test on Staphylococcus aureus, greater than 100 µg/mL; against Micrococcus luteus, 25 µg/mL; against Escherichia coli, greater than 100 µg/mL; against Proteus vulgaris, 50 µg/mL; in the test with Salmonella enterica, greater than 100 µg/mL. Moreover, the IC50 in the test with K562 turned out to be 2.1 µM; on Sortase A, 75.7 µM.
Consider `CO[C@H]1C2C(=O)C=C3S[C@H]4C[C@]31C1=C(N4)C(=O)c3[nH]cc4c3C1=[N+]2CC4`, for which the MIC in the test with Bacillus subtilis is 50 µg/mL; against Staphylococcus aureus it was 50 µg/mL; against Micrococcus luteus, 12.5 µg/mL; with Escherichia coli, greater than 100 µg/mL; with Proteus vulgaris, 100 µg/mL; against Salmonella enterica, 100 µg/mL. In addition, the figures for the IC50 in the test on K562 and at Sortase A were 2.5 µM and 146 µM, respectively.
In the case of `O=C1C2=C3C4=[N+](CCc5c[nH]c1c54)C1C(=O)C=C4S[C@@H](C[C@@]43[C@H]1O)N2`, the MIC is 25 µg/mL in the test with Bacillus subtilis; 50 µg/mL in the test with Staphylococcus aureus; 12.5 µg/mL against Micrococcus luteus; greater than 100 µg/mL in the test on Escherichia coli; 100 µg/mL against Proteus vulgaris; 100 µg/mL against Salmonella enterica. Moreover, the 50% inhibitory concentration (IC50) was 4.5 µM in the test with K562 and 130 µM on Sortase A.
Consider `O=C1C=C[C@@]23C[C@@H](NC4=C2C2=NCCc5c[nH]c(c52)C4=O)SC3=C1` [1-DEBROMODISCORHABDIN B], for which the minimum inhibitory concentration (MIC) against Bacillus subtilis was 12.5 µg/mL (≈ 37.3 µM); with Staphylococcus aureus it was 25 µg/mL (≈ 74.5 µM); in the test on Micrococcus luteus, 25 µg/mL (≈ 74.5 µM); in the test with Escherichia coli, greater than 100 µg/mL; with Proteus vulgaris it was 50 µg/mL (≈ 149 µM); against Salmonella enterica, 50 µg/mL (≈ 149 µM). Besides, the IC50 in the test on K562 was 25 µM; on Sortase A, 160 µM.
Turning to `O=C1C=C2S[C@H]3C[C@]2(C=C1Br)C1=C(N3)C(=O)c2[nH]cc3c2C1=NCC3` [(+)-DISCORHABDIN B], the MIC against Bacillus subtilis is 12.5 µg/mL (≈ 30.2 µM); in the test on Staphylococcus aureus it was 50 µg/mL (≈ 121 µM); against Micrococcus luteus, 25 µg/mL (≈ 60.3 µM); against Escherichia coli, greater than 100 µg/mL; against Proteus vulgaris it was 3.12 µg/mL (≈ 7.54 µM); against Salmonella enterica it was 100 µg/mL (≈ 241 µM). The figures for the 50% inhibitory concentration (IC50) with K562 and on Sortase A were 7.2 µM and 132 µM, respectively.
Take `CC1(C)S[C@@H]2[C@H](NC(=O)[C@H](N)c3ccccc3)C(=O)N2[C@H]1C(=O)O` [AMPICILLIN]: the MIC worked out at 1.56 µg/mL (≈ 4.46 µM) in the test with Bacillus subtilis; 1.56 µg/mL (≈ 4.46 µM) in the test with Staphylococcus aureus; 1.56 µg/mL (≈ 4.46 µM) in the test on Micrococcus luteus; 12.5 µg/mL (≈ 35.8 µM) with Escherichia coli; 3.12 µg/mL (≈ 8.93 µM) against Proteus vulgaris; 3.12 µg/mL (≈ 8.93 µM) in the test on Salmonella enterica.
With `O=C1C=CC2(C=C1)CCNC1=C2C2=NCCc3c[nH]c(c32)C1=O` [DIDEBROMODISCORHABDIN C], the MIC against Bacillus subtilis, against Staphylococcus aureus, in the test with Micrococcus luteus, against Escherichia coli, against Proteus vulgaris and against Salmonella enterica was greater than 100 µg/mL each time. Besides, the IC50 amounted to 21 µM with K562 and 127 µM on Sortase A.
For the compound `O=C1C2=C(C3=NCCc4c[nH]c1c43)C1(C=C(Br)C(O)C(Br)=C1)CCN2` (centres undefined) [DIHYDRODISCORHABDIN C], the MIC against Bacillus subtilis is 100 µg/mL (≈ 215 µM); with Staphylococcus aureus, greater than 100 µg/mL; with Micrococcus luteus it was 100 µg/mL (≈ 215 µM); against Escherichia coli, greater than 100 µg/mL; with Proteus vulgaris, greater than 100 µg/mL; against Salmonella enterica, greater than 100 µg/mL. Also, the figures for the IC50 with K562 and on Sortase A were 20.2 µM and greater than 300 µM, respectively.
In the case of `O=C1C(Br)=CC2(C=C1Br)CCNC1=C2C2=NCCc3c[nH]c(c32)C1=O` [DISCORHABDIN C], the minimal inhibitory concentration (MIC) in the test with Bacillus subtilis is 25 µg/mL (≈ 54 µM); in the test on Staphylococcus aureus it was greater than 100 µg/mL; in the test with Micrococcus luteus it was 12.5 µg/mL (≈ 27 µM); in the test with Escherichia coli, greater than 100 µg/mL; in the test on Proteus vulgaris it was 50 µg/mL (≈ 108 µM); against Salmonella enterica, greater than 100 µg/mL. The IC50 in the test with K562 is 25.2 µM; at Sortase A, 165 µM.
Consider `COc1cccc2c1C(=O)c1c(O)c3c(c(O)c1C2=O)C[C@@](O)(C(=O)CO)C[C@@H]3O[C@H]1C[C@H](N)[C@H](O)[C@H](C)O1` [DOXORUBICIN], for which the IC50 with K562 amounted to 8.5 µM.
For the compound `O=C1C(NCCc2ccc(O)cc2)=CC2=NCCc3c[nH]c1c32` [MAKALUVAMINE D], the MIC against Bacillus subtilis was 25 µg/mL (≈ 81.3 µM); in the test with Staphylococcus aureus, greater than 100 µg/mL; in the test on Micrococcus luteus it was 50 µg/mL (≈ 163 µM); in the test with Escherichia coli, greater than 100 µg/mL; in the test with Proteus vulgaris, greater than 100 µg/mL; in the test with Salmonella enterica, 100 µg/mL (≈ 325 µM). Besides, the IC50 in the test with K562 is 24.6 µM; on Sortase A, 148 µM.
As for `O=C1C(NC2Cc3cc(Br)c(O)cc3S2)=CC2=NCCc3c[nH]c1c32` (centres undefined) [MAKALUVAMINE F], the MIC against Bacillus subtilis was 12.5 µg/mL (≈ 30 µM); with Staphylococcus aureus, 50 µg/mL (≈ 120 µM); in the test with Micrococcus luteus, 3.12 µg/mL (≈ 7.51 µM); with Escherichia coli, greater than 100 µg/mL; with Proteus vulgaris it was 25 µg/mL (≈ 60.1 µM); in the test on Salmonella enterica it was 100 µg/mL (≈ 240 µM). Further, the IC50 with K562 amounted to 8.9 µM; at Sortase A, 175 µM.

As usually defined, the MIC is the smallest concentration in the dilution series that meets the test's criterion for growth inhibition. High values mean a less susceptible organism, low ones a more susceptible organism. One may read the IC50 as the concentration that inhibits the measured activity by half.
